Results on 27 molecules are retold here after ChEMBL document CHEMBL1123181 (J Med Chem, 1986).

Assay [1] concerns Rattus norvegicus. In words: Maximum percent change in mean arterial pressure by the compound over control after po administration at 30 mg/kg dosage. Type of assay: functional, Artery. In outline:
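Spontaneously hypertensive rats kept on a sodium-deficient diet received the agent orally. Value = maximum % change in mean arterial pressure over control. Duration = time outside a control area, defined as the means ±2 SD of arterial pressure and heart rate readings from 45 control rats.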

The target of assay [2] is T1, Angiotensin-converting enzyme (Oryctolagus cuniculus, UniProt P12822).
T1 sequence (P12822 whole entry): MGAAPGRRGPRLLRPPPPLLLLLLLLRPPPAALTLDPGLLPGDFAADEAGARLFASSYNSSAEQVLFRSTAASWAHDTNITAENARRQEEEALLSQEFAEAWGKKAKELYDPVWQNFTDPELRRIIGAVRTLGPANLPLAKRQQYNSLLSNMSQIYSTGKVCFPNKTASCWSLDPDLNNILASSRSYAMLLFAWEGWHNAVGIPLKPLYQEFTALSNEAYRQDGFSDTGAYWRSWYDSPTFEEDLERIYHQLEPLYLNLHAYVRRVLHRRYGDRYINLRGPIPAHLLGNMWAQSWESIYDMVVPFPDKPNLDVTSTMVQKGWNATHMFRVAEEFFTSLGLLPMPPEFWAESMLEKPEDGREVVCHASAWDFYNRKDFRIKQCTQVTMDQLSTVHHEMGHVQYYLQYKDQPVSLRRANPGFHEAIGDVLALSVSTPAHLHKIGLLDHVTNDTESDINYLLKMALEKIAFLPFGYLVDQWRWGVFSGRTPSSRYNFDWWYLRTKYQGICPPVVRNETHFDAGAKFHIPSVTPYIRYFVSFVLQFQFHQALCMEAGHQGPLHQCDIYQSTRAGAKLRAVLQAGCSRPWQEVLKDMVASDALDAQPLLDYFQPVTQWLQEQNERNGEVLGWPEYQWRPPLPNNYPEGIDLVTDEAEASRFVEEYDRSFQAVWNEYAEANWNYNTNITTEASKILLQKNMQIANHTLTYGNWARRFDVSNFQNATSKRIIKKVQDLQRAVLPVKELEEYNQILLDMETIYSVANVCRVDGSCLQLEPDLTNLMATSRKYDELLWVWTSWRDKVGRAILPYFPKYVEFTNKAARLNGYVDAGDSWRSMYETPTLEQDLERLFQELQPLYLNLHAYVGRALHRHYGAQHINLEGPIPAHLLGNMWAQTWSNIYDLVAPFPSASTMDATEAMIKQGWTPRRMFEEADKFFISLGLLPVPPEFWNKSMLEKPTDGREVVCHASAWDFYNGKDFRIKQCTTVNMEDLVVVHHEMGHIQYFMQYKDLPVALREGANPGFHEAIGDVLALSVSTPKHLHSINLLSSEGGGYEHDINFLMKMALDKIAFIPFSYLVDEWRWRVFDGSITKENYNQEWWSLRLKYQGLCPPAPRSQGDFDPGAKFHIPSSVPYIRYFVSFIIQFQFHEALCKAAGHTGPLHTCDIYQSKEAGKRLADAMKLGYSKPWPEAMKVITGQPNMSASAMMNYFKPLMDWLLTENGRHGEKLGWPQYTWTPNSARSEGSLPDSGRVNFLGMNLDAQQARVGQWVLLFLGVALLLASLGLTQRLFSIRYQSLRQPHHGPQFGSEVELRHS
The assay is described as follows: Inhibition of the activity of rabbit lung Angiotensin I converting enzyme. In a few lines:
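Rabbit lung acetone-powder ACE, crude and dialyzed. Enzyme was added to substrate ± inhibitor and the reaction stopped with HCl after 10 min. Hippuric acid was extracted into AcOEt and read at 228 nm.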

Assay [3] addresses T1, Angiotensin-converting enzyme. The assay is described as follows: In vitro inhibition of Angiotensin I converting enzyme activity at pH 8.5 in rabbit lung. It is filed as tissue-based. The settings on record: read-out: I50.
The target is the same in assay [4]. In words: In vitro inhibition of Angiotensin I converting enzyme activity in rabbit lung. To be noted: read-out: I50. It is filed as tissue-based.
Assay [5] deals with Angiotensin-converting enzyme (Rattus norvegicus) (UniProt P47820). The assay is described as follows: Percentage inactivation of the angiotensin I induced vasopressor response in normotensive conscious rats after po administration at dose 1.5 mg/kg; 3-5.
Angiotensin-converting enzyme (Rattus norvegicus), sequence (P47820 whole entry, looked up): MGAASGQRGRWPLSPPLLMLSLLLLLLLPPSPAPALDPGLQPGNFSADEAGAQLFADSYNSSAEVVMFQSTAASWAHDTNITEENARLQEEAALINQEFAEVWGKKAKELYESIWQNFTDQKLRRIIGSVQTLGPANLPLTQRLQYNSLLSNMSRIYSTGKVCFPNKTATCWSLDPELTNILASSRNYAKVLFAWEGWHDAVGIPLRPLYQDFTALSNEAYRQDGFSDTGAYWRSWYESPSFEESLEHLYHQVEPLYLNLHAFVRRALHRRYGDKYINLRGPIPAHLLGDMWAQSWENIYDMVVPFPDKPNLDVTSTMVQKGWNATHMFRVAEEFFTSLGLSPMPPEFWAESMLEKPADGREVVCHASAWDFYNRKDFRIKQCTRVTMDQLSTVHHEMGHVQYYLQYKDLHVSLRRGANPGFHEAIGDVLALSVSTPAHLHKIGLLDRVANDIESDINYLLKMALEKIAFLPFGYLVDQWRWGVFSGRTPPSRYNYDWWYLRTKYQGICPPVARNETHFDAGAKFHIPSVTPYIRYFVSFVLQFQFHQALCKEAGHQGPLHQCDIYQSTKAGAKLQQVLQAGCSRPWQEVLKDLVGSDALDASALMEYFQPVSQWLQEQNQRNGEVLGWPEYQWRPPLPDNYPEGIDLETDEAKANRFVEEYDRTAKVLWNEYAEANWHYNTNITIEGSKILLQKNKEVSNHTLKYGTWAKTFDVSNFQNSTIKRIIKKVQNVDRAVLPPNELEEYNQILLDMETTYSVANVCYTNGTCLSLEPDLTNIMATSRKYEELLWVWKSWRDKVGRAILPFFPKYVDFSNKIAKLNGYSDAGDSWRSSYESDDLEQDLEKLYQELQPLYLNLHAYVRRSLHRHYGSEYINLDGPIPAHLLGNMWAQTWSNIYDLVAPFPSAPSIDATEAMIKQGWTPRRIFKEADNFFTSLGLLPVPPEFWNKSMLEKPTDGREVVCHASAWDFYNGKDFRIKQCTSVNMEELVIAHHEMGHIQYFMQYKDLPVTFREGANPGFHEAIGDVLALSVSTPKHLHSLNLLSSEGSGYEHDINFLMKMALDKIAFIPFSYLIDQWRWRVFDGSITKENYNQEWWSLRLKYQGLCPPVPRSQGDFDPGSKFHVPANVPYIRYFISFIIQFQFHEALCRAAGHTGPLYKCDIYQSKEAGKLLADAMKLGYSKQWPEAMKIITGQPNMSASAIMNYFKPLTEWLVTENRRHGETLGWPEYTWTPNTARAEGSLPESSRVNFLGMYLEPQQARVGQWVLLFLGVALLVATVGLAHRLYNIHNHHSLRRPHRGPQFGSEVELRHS
Assay [6] shares this target. In words: The time to 50% recovery of the angiotensin I response was measured after po administration at 1.5 mg/kg.
Assay [7] shares this target. In words: Percentage inactivation of the angiotensin I induced vasopressor response in normotensive conscious rats after po administration at dose 1.5 mg/kg; 20-34.
The target is the same in assay [8]. The assay is described as follows: The time to 50% recovery of the angiotensin I response was measured after po administration at 1.5 mg/kg; 0-30.
For assay [9] the target is unchanged. In words: Percentage inactivation of the angiotensin I induced vasopressor response in normotensive conscious rats after po administration at dose 1.5 mg/kg; 0-29.
Assay [10] has the same target. The assay is described as follows: The time to 50% recovery of the angiotensin I response was measured after po administration at 1.5 mg/kg; 20-50.
For assay [11] the target is unchanged. In words: Percentage inactivation of the angiotensin I induced vasopressor response in normotensive conscious rats after po administration at dose 1.5 mg/kg; 14-21.
The subject of assay [12] is Rattus norvegicus. The assay is described as follows: Time taken by the compound to change arterial pressure outside the control area at a dose of 30mg/kg, po. It is filed as functional, Artery.
Assay [13] concerns the target Angiotensin-converting enzyme (Rattus norvegicus) (UniProt P47820). The assay is described as follows: The time to 50% recovery of the angiotensin I response was measured after po administration at 0.3 mg/kg.
For assay [14] the target is unchanged. In words: Percentage inactivation of the angiotensin I induced vasopressor response in normotensive conscious rats after po administration at dose 0.058 mg/kg; 65-70.
The target is the same in assay [15]. The assay is described as follows: The time to 50% recovery of the angiotensin I response was measured after po administration at 1.5 mg/kg; 20-80.
Assay [16] shares this target. In words: Percentage inactivation of the angiotensin I induced vasopressor response in normotensive conscious rats after po administration at dose 1.5 mg/kg; 43-64.
Assay [17] shares this target. The assay is described as follows: Percentage inactivation of the angiotensin I induced vasopressor response in normotensive conscious rats after po administration at dose 1.5 mg/kg; 17-24. The settings on record: at 1.5 mg/kg.
The target is the same in assay [18]. The assay is described as follows: The time to 50% recovery of the angiotensin I response was measured after po administration at 1.5 mg/kg; 30-50.
Assay [19] shares this target. The assay is described as follows: The time to 50% recovery of the angiotensin I response was measured after po administration at 0.15 mg/kg; 10-30.
The target is the same in assay [20]. In words: Percentage inactivation of the angiotensin I induced vasopressor response in normotensive conscious rats after po administration at dose 1.50 mg/kg; 73-79.
For assay [21] the target is unchanged. In words: Percentage inactivation of the angiotensin I induced vasopressor response in normotensive conscious rats after po administration at dose 0.15 mg/kg; 24-49.
Assay [22] shares this target. In words: The time to 50% recovery of the angiotensin I response was measured after po administration at 0.15 mg/kg; 60-140.
For assay [23] the target is unchanged. In words: Percentage inactivation of the angiotensin I induced vasopressor response in normotensive conscious rats after po administration at dose 0.15 mg/kg; 85-96.

Some results are limits rather than exact numbers.

Turning to `C[C@H](CS)C(=O)N1CCC[C@H]1C(=O)O` [CAPTOPRIL], the MAP in the assay with Rattus norvegicus [1] is given as -30%.

`CC(=O)SC(C)C(=O)N1Cc2ccccc2CC1(C)C(=O)O` (stereo unspecified) displayed an IC50 in assay [2] greater than 100 µM.

As to `CC1SC(=O)C(C)N(C2CCCC2)C1=O` (stereo unspecified), the IC50 in [3] was 6800 nM; in [4], 27000 nM. Further, the inhibition in assay [5] turned out to be 3%.

In the case of `CC(S)C(=O)N(C1CCCC1)C(C)C(=O)O` (stereo unspecified), in assay [2], the IC50 came to 6.8 µM.

For `CC1SC(=O)C(C)(C)N(C2CCCC2)C1=O` (stereo unspecified), the IC50 in [4] stood at 90000 nM. Further, the Duration in assay [6] turned out to be 20 min. This molecule came in with an inhibition in [7] of 20%.

In the case of `CC(=O)SC(C)C(=O)N(C1CCCC1)C(C)(C)C(=O)O` (stereo unspecified), in [2], the IC50 stood at 95 µM.

Regarding `CC(S)C(=O)N1CSC[C@H]1C(=O)O` (stereo in doubt; 37b(R,R)), the IC50 in assay [2] came to 10 µM.

`CC(=O)SC(C)C(=O)N(CC(=O)O)c1ccc(C)cc1` (stereo unspecified) yielded an IC50 in assay [2] of 0.18 µM.

Consider `CC1SC(=O)CNC1=O` (stereo unspecified), for which the IC50 in assay [3] and in assay [4] was 1900 nM in each case.

Molecule `CC(=O)S[C@@H](C)C(=O)N1CSC[C@H]1C(=O)O` gave an IC50 in assay [2] of 1.7 µM.

Turning to `CC1CSC(=O)C2N(C1=O)C(C)(C)SC2(C)C` (stereo unspecified), the IC50 stood at 15000 nM in assay [3] and 50000 nM in [4]. In [8], this molecule returned a Duration of 0 min. Moreover, the inhibition in assay [9] worked out at 0%.

As to `CC1SC(=O)C2N(C1=O)C(C)(C)SC2(C)C` (stereo unspecified), the figures for the IC50 in [3] and in assay [4] were 21000 nM and greater than 100000 nM, respectively. Besides, in assay [10], the Duration came out at 20 min. In assay [11], this molecule showed an inhibition of 14%.

In the case of `C[C@H](CSC(=O)C(C)(C)C)C(=O)N(CC(=O)O)C1CCCC1` [PIVOPRIL], the IC50 in assay [3] turned out to be 17 nM. Besides, the Duration in the assay with Rattus norvegicus [12] was greater than 24 h; in assay [13], 60 min. For the same molecule, the MAP in the assay on Rattus norvegicus [1] was -30%. This molecule also gave an inhibition in [14] of 50%.

Take `CC1CSC(=O)[C@@H]2Cc3ccccc3CN2C1=O` (stereo partly specified): the IC50 is 45 nM in [3] and 18 nM in assay [4].

`CC(=O)SC(C)C(=O)N1C(C(=O)O)C(C)(C)SC1(C)C` (stereo unspecified): the IC50 in assay [2] was greater than 100 µM.

Take `CC1CSC(=O)[C@@H]2CSCN2C1=O` (stereo partly specified): the figures for the IC50 in assay [3] and in assay [4] were 58 nM and 47 nM, respectively. The same molecule came in with a Duration in [15] of 20 min. The inhibition in [16] was found to be 43%.

`CC1SC(=O)[C@@H]2CCCN2C1=O` (stereo partly specified): in [4], the IC50 is 33000 nM. For the same molecule, the Duration in [6] stood at 10 min. Further, in [17], the inhibition amounted to 17%.

Consider `CC(=O)SC(C)C(=O)N(CC(=O)O)C1CCCC1` (stereo unspecified), for which, in [2], the IC50 amounted to 0.51 µM.

In assay [2], `CC(=O)S[C@H](C)C(=O)N1CSC[C@H]1C(=O)O` displayed an IC50 of 37 µM.

In assay [2], `Cc1ccc(N(CC(=O)O)C(=O)C(C)S)cc1` (stereo unspecified) came in with an IC50 of 0.026 µM.

The molecule `CC(S)C(=O)N1C(C(=O)O)C(C)(C)SC1(C)C` (stereo unspecified) had an IC50 in assay [2] of 21 µM.

`CC(S)C(=O)N1CSC[C@H]1C(=O)O` (stereo in doubt; 37b(S,R)): the IC50 in assay [2] came out at 0.14 µM.

Turning to `CC1SC(=O)CN(C2CCCC2)C1=O` (stereo unspecified), the IC50 in assay [3] was 57 nM; in [4], 150 nM. The Duration in [18] came to 30 min; in assay [19], 10 min. The inhibition is 73% in assay [20] and 24% in [21].

`CC(S)C(=O)N(CC(=O)O)C1CCCC1` (stereo unspecified) had an IC50 in assay [2] of 0.057 µM.

In [2], `CC(=O)SC(C)C(=O)N(C1CCCC1)C(C)C(=O)O` (stereo unspecified) came in with an IC50 of 6.8 µM.

Consider `C[C@H]1CSC(=O)[C@@H]2Cc3ccccc3CN2C1=O`, for which the IC50 in [4] was 800 nM.

Consider `CC1CSC(=O)CN(C2CC3CCC2C3)C1=O` (stereo unspecified), for which the IC50 turned out to be 25 nM in [3] and 12 nM in assay [4]. The molecule also registered a Duration in assay [22] of 60 min. The molecule also gave an inhibition in [23] of 85%.

The inhibition is the drop in the measured response relative to a control, in per cent. Low values mean a weak effect, high ones a strong effect.
